# Source: PubChem BioAssay (several laboratories)
# Shown is part of a subset that was picked to be rich in hits.
# G6PDH counter: L. mesenteroides G6PDH inhibition counter-screen. Purified L. mesenteroides G6PDH, diaphorase/resazurin coupled fluorescence, 45 min. inhibition, % at 5 µM. hit rate 0.12% among 200,000
# Redox H2O2 prof: compounds producing H2O2 with reducing agent – biochemical, NIH compound library profiling, artefact control for MLSCN library redox annotation, primary screen; hit rate 0.03% among 200,000; activation, % at 10 µM; DTT-dependent redox cycling H2O2, phenol red/HRP absorbance; 100% = 100 µM peroxide control, 0% = buffer;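 active = activation of at least 50% relative to the plate's high and low controls in the primary single-dose screen; inactive = activation below 50%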;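 note: compound incubated with DTT at 0.8 mM final as the reducing agent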
# Diaph inh CS: counter-screen for diaphorase-based assays: diaphorase inhibitors and chemical oxidizers | inhibition, % at 20 µM | AID 1217 | diaphorase resazurin-to-resorufin fluorescence, NADH, 16 min; bacterial (C. kluyveri) enzyme, not human | hit rate 0.69% among 190,000;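 active = primary screen inhibition at 20 µM above a set limit, cut at about 50% in these data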;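 note: plate controls were DMSO with full reaction for no effect and wells lacking NADH for full effect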
#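 System: Bacterial diaphorase enzyme (C. kluyveri) | Incubation: 16-min room-temperature incubation before reading | Benchmarks: No-NADH positive control and DMSO neutral control | Measured by: Resorufin fluorescence 544/590 nm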
# L major viab: Leishmania major promastigote growth inhibition; Leishmania major promastigotes, resazurin fluorescence viability; inhibition, % at 10 µM; hit rate 9% among 200,000; AID 1063;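 note: promastigotes grown with compound for 44 hours at 28 °C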
# PfG6PD inh: PfG6PD (Plasmodium falciparum) enzyme inhibition | PfGluPho enzyme, NADPH resazurin-diaphorase fluorescence | inhibition, % at 20 µM | hit rate 0.78% among 350,000 | AID 504690;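 active = inhibition reaching at least a set limit at 20 µM in the primary screen, cut at about 59% in these data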;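 note: 0% = DMSO wells with substrate and 100% = DMSO wells lacking glucose-6-phosphate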
# Diaph act CS: counter-screen for diaphorase-based assays: diaphorase activators and chemical reducers | Diaphorase/resazurin coupled assay, resorufin fluorescence, 16 min; hits give high values; 1 = vehicle wells, 0 = NADH-free wells | activation factor at 20 µM | hit rate 0.005% among 190,000 | AID 1229;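 active = diaphorase activity raised at least twofold by the compound at 20 µM; inactive = activation factor below 2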
#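 Measured by – red resorufin fluorescence at 544/590 nm excitation/emission · Test system – Clostridium kluyveri diaphorase, purified enzyme · Incubation – reaction time 16 min, room temperature · Buffer or medium – 50 mM HEPES pH 7.4 with 4.542 mM MgCl2, 0.005% Tween 20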
# Lmaj promast 1uM: L. major promastigote growth inhibition, 1 uM repeat; shares compounds with L major viab; resazurin fluorescence, 48 h; inhibition, % at 1 µM; hit rate 13% among 1,100;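 active = inhibition above about 50% in both repeat tests, limit read from the data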
# Active calls of the source: *; . = not tested or not shown. Cut-off read from the data, not from the text of the source, unless noted: active = inhibition above about 50%; inactive = the rest.
SMILES,G6PDH counter,Redox H2O2 prof,Diaph inh CS,L major viab,PfG6PD inh,Diaph act CS,Lmaj promast 1uM
CCN(Cc1ccccc1)S(=O)(=O)c1ccc(S(=O)(=O)N(Cc2ccccn2)Cc2ccco2)cc1,-1,1,2,2,-3,1,.
CC(C)(CO)NC(=O)C(Cc1ccccc1)N1C(=O)c2ccccc2C1=O (stereo not given),.,.,.,.,-3,.,.
COc1ccc2[nH]c(C)c(CCN(Cc3cccs3)C(=S)Nc3ccc(F)cc3)c2c1,-22,0,34,40,18,0.7,.
N#Cc1ccc(NC(=S)Nc2ccccc2)cc1,-3,0,10,62*,-17,0.9,0
COc1ccc(OC)c(S(=O)(=O)Nc2ccc(Oc3ccccc3)cc2)c1,-3,1,19,67*,5,0.8,-11
CCCCCCCCCC1(CC(=O)OCC)SCCN1C(N)=O (stereo not given),.,.,.,.,11,.,.
O=C(Nc1ccccc1)c1ccc(N2CCN(c3ccccn3)CC2)c(S(=O)(=O)N2CCOCC2)c1,9,0,25,35,30,0.7,.
O=C(Nc1cc(Cl)ccc1F)C1=COCCO1,.,.,.,.,16,.,.
CCC1(CC)NC(=O)N(CC(=O)OCC(=O)c2ccccc2OC)C1=O,.,.,.,.,-11,.,.
CC(C)c1csc(CN2CCN(Cc3ccccc3)C(CCO)C2)n1 (stereo not given),11,5,-7,1,9,1.1,.
CCOC1(OCC)C(c2ccc(Cl)cc2)C(C#N)(C#N)C1(OCC)OCC (stereo not given),-2,0,4,100*,14,1,-3
O=C(O)CCC(=O)N1CC=C(c2ccccc2)CC1,1,0,8,63*,-4,0.9,-7
O=C(N/N=C/c1ccco1)c1cc([N+](=O)[O-])cc([N+](=O)[O-])c1,4,0,8,97*,-4,0.9,16
O=C(N/N=C/c1ccccc1OCc1ccccc1Cl)c1cccnc1,0,-2,17,91*,9,0.8,-11
CCc1ccc(C2c3[nH]c4ccccc4c3CCN2C(=O)CN2CCN(CC)CC2)cc1 (stereo not given),10,0,1,75*,12,1,-10
CC(C)=N/N=C(\c1cccc([N+](=O)[O-])c1)C12CN3CN(CN(C3)C1)C2,7,0,17,51*,-2,0.8,-11
c1ccc(-n2nnnc2Oc2cccc3cccnc23)cc1,-7,3,-6,63*,3,1.1,-12
Cc1cc(=O)c(C(=O)O)cn1Nc1ccc(Cl)cc1,10,0,15,-7,7,0.9,.
Cc1nc2ccc(C(C(F)(F)F)(C(F)(F)F)C(F)(F)F)cc2[nH]1,-1,1,28,100*,25,0.7,22
CCC1CN(C(=O)N2CCC(C(=O)NCc3ccc(OC)cc3OC)CC2)c2ccccc2O1 (stereo not given),.,.,.,.,7,.,.
Cc1cc2nc(C3CCN(Cc4nnnn4Cc4ccccc4)CC3)[nH]c2cc1C,6,2,18,91*,5,0.8,-19
COc1ccccc1CN=c1c([N+](=O)[O-])nn(-c2ccc3c(c2)OCCO3)n1O,5,0,8,98*,-8,0.9,14
Cc1nn(-c2ccccc2)c2c1C(O)n1c(nc3ccccc31)S2 (stereo not given),0,-2,1,58*,0,1,-7
COc1ccc(CN2CC(=O)N(c3cc(Cl)ccc3OC)C2=S)cc1OC,.,.,.,.,11,.,.
COc1ccc(Cl)cc1NC(=O)CC1S/C(=N/N=C2CCCCCC2)NC1=O (stereo not given),.,.,.,.,-11,.,.
SMILES,G6PDH counter,Redox H2O2 prof,Diaph inh CS,L major viab,PfG6PD inh,Diaph act CS,Lmaj promast 1uM
Cc1ccc(-c2nnc(Sc3nc4ccccc4o3)c3ccccc23)cc1,9,-5,26,76*,-2,0.7,9
CCOC(=O)c1cnc(-n2nc(C)cc2C)nc1Nc1ccc(N(C)C)cc1,4,0,-5,91*,26,1,10
COc1ccc(OC)c(C2CC(c3ccccc3)=NN2C(=S)Nc2ccccc2)c1 (stereo not given),.,.,.,.,3,.,.
CCCOC(=O)CSC1=C(C#N)C(c2ccccc2Cl)CC(=O)N1 (stereo not given),7,0,22,100*,2,0.8,93*
CCOC(=O)C1=C(C)NC(=O)NC1c1ccc(Br)s1 (stereo not given),7,0,1,66*,20,1,-9
CCOC(=O)C1CCCN(C(=O)C(=O)c2cn(CC(=O)N3CCOCC3)c3ccccc23)C1 (stereo not given),.,.,.,.,-3,.,.
Oc1c(C=NCc2ccccc2)sc2ccccc12,6,0,6,56*,-1,0.9,-9
CCOc1cc(S(=O)(=O)N(CC)CC)ccc1F,-2,1,11,1,0,0.9,.
O=C(O)c1sc2cc(C(F)(F)F)cnc2c1-c1ccccn1,-2,0,4,-7,-15,1,.
COc1cc2c(cc1NCc1ccccn1)oc1ccccc12,10,3,32,73*,30,0.7,-16
N=C(N)SCc1cn(-c2ccccc2)nc1-c1ccc(Br)cc1,-3,-2,-66,101*,-5,1.7,79*
CC1CN(S(=O)(=O)c2cccc(C(=O)OC/C(O)=C(\C#N)c3nc4ccccc4[nH]3)c2)CC(C)O1 (stereo not given),-22,-1,9,-9,-22,0.9,.
Cn1c(=O)n(C)c2cc(NC(=O)c3ccccc3[N+](=O)[O-])c(Br)cc21,13,0,-9,1,3,1.1,.
CC1CCc2[nH]c3ccc(C(=O)N(C)CC(=O)Nc4ccc(F)cc4)cc3c2C1 (stereo not given),.,.,.,.,-1,.,.
O=c1[nH]c(=O)c2cc([N+](=O)[O-])cc([N+](=O)[O-])c2[nH]1,8,0,4,91*,2,1,13
CN1CCN2c3ccccc3Cc3ccccc3C2C1 (stereo not given),10,0,-10,54*,1,1.1,-22
COc1ccc(NS(=O)(=O)c2cc(C)ccc2NC(=O)c2cc(C)oc2C)cc1,7,2,10,52*,9,0.9,19
CNS(=O)(=O)c1cc(NC(C)=O)c(C)cc1C,14,0,6,49,-10,0.9,.
N#CC1=C(Nc2ccccc2)SC=C(c2ccc(Cl)c(Cl)c2)N=C1N1CCOCC1,7,1,-6,100*,-12,1.1,-14
